Source: ChEMBL document CHEMBL2380270, “Radiosynthesis and first evaluation in mice of [(18)F]NS14490 for molecular imaging of α7 nicotinic acetylcholine receptors” (Bioorg Med Chem, 2013)

Tests used:
[1] = tested on: Mus musculus; experiment: Biodistribution in CD1 mouse large intestine at 200 to 300 kBq, iv measured at 15 mins by gamma counting analysis; type: ADME, organism-based; conditions: in vivo, 0.25 h
How it was run: (§1)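 Female CD-1 mice, 200–300 kBq radiotracer given iv, n = 3 per time point. Animals anaesthetised for blood and urine sampling, then killed by cervical dislocation at 5, 15, 30 or 60 min p.i. Organs removed, weighed and gamma-counted; uptake expressed as % injected dose per g wet tissue.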

[2] = tested on: Lung; experiment: Biodistribution in CD1 mouse lung at 200 to 300 kBq, iv measured at 15 mins by gamma counting analysis; type: ADME, organism-based; conditions: in vivo, 0.25 h
How it was run: (§2)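 Female CD-1 mice received 200–300 kBq [18F]radiotracer intravenously. Blood and urine were sampled under anaesthesia, then mice were killed by cervical dislocation at 5, 15, 30 or 60 min p.i. (n = 3; control at 60 min n = 7). Organs were removed and weighed, activity was gamma-counted, and uptake was expressed as % injected dose per g wet tissue.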

[3] = tested on: Liver; experiment: Biodistribution in CD1 mouse liver at 200 to 300 kBq, iv measured at 15 mins by gamma counting analysis; type: ADME, organism-based; conditions: in vivo, 0.25 h; how it was run: as §2
[4] = tested on: Liver; experiment: Biodistribution in CD1 mouse liver at 200 to 300 kBq, iv measured at 60 mins by gamma counting analysis in presence of SSR180711; type: ADME, organism-based; conditions: in vivo, 1 h
How it was run: (§3)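 Blocking design in female CD-1 mice, n = 7 per group. The blocker was given at 10 mg kg^-1 i.p. in 0.9% saline 10 min before i.v. 200–300 kBq [18F]radiotracer. Mice were killed at 60 min p.i. and organs weighed and gamma-counted as % ID per g wet weight. Blocked groups were compared with controls by two-tailed independent Student's t test.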

[5] = tested on: Femur; experiment: Biodistribution in CD1 mouse femur at 200 to 300 kBq, iv measured at 60 mins by gamma counting analysis; type: ADME, organism-based; conditions: in vivo, 1 h; how it was run: as §1
[6] = tested on: Zone of skin; experiment: Biodistribution in CD1 mouse skin at 200 to 300 kBq, iv measured at 5 mins by gamma counting analysis; type: ADME, organism-based; conditions: in vivo; how it was run: as §2
[7] = tested on: Mus musculus; experiment: Biodistribution in CD1 mouse thymus at 200 to 300 kBq, iv measured at 15 mins by gamma counting analysis; type: ADME, organism-based; conditions: in vivo, 0.25 h; how it was run: as §2
[8] = tested on: Urinary bladder; experiment: Biodistribution in CD1 mouse bladder at 200 to 300 kBq, iv measured at 60 mins by gamma counting analysis in presence of SSR180711; type: ADME, organism-based; conditions: in vivo, 1 h
How it was run: (§4)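 Blocking study in female CD-1 mice, n = 7 per blocker, with a matching control group. SSR180711 or NS6740 given at 10 mg kg⁻¹ ip in 0.9% saline 10 min before iv radiotracer (200–300 kBq). Organs taken at 60 min p.i., weighed and gamma-counted; uptake as % ID per g wet weight. Compared with control by two-tailed independent Student's t test.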

[9] = tested on: Pancreas; experiment: Biodistribution in CD1 mouse pancreas at 200 to 300 kBq, iv measured at 5 mins by gamma counting analysis; type: ADME, organism-based; conditions: in vivo; how it was run: as §2
[10] = tested on: Mus musculus; experiment: Biodistribution in CD1 mouse large intestine at 200 to 300 kBq, iv measured at 60 mins by gamma counting analysis; type: ADME, organism-based; conditions: in vivo, 1 h; how it was run: as §1
[11] = tested on: Spleen; experiment: Biodistribution in CD1 mouse spleen at 200 to 300 kBq, iv measured at 30 mins by gamma counting analysis; type: ADME, organism-based; conditions: in vivo, 0.5 h; how it was run: as §2
[12] = tested on: Stomach; experiment: Biodistribution in CD1 mouse stomach at 200 to 300 kBq, iv measured at 5 mins by gamma counting analysis; type: ADME, organism-based; conditions: in vivo; how it was run: as §2
[13] = tested on: Urinary bladder; experiment: Biodistribution in CD1 mouse bladder at 200 to 300 kBq, iv measured at 60 mins by gamma counting analysis; type: ADME, organism-based; conditions: in vivo, 1 h; how it was run: as §1
[14] = tested on: Zone of skin; experiment: Biodistribution in CD1 mouse skin at 200 to 300 kBq, iv measured at 60 mins by gamma counting analysis; type: ADME, organism-based; conditions: in vivo, 1 h; how it was run: as §2
[15] = tested on: Muscle tissue; experiment: Biodistribution in CD1 mouse muscle at 200 to 300 kBq, iv measured at 5 mins by gamma counting analysis; type: ADME, organism-based; conditions: in vivo; how it was run: as §2
[16] = tested on: Zone of skin; experiment: Biodistribution in CD1 mouse skin at 200 to 300 kBq, iv measured at 30 mins by gamma counting analysis; type: ADME, organism-based; conditions: in vivo, 0.5 h; how it was run: as §2
[17] = tested on: Kidney; experiment: Biodistribution in CD1 mouse kidney at 200 to 300 kBq, iv measured at 60 mins by gamma counting analysis; type: ADME, organism-based; conditions: in vivo, 1 h; how it was run: as §1
[18] = tested on: Heart; experiment: Biodistribution in CD1 mouse heart at 200 to 300 kBq, iv measured at 15 mins by gamma counting analysis; type: ADME, organism-based; conditions: in vivo, 0.25 h; how it was run: as §1
[19] = tested on: Lung; experiment: Biodistribution in CD1 mouse lung at 200 to 300 kBq, iv measured at 60 mins by gamma counting analysis; type: ADME, organism-based; conditions: in vivo, 1 h; how it was run: as §2
[20] = tested on: Mus musculus; experiment: Biodistribution in CD1 mouse adrenal at 200 to 300 kBq, iv measured at 30 mins by gamma counting analysis; type: ADME, organism-based, Adrenal gland; conditions: in vivo, 0.5 h; how it was run: as §1
[21] = tested on: Muscle tissue; experiment: Biodistribution in CD1 mouse muscle at 200 to 300 kBq, iv measured at 30 mins by gamma counting analysis; type: ADME, organism-based; conditions: in vivo, 0.5 h; how it was run: as §2
[22] = tested on: Heart; experiment: Biodistribution in CD1 mouse heart at 200 to 300 kBq, iv measured at 30 mins by gamma counting analysis; type: ADME, organism-based; conditions: in vivo, 0.5 h; how it was run: as §1
[23] = tested on: Brain; experiment: Biodistribution in CD1 mouse brain at 200 to 300 kBq, iv measured at 15 mins by gamma counting analysis; type: ADME, organism-based; conditions: in vivo, 0.25 h; how it was run: as §1
[24] = tested on: Femur; experiment: Biodistribution in CD1 mouse femur at 200 to 300 kBq, iv measured at 60 mins by gamma counting analysis in presence of SSR180711; type: ADME, organism-based; conditions: in vivo, 1 h; how it was run: as §4
[25] = Biodistribution in CD1 mouse urine at 200 to 300 kBq, iv measured at 5 mins by gamma counting analysis; type: ADME, organism-based; conditions: in vivo
How it was run: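 Female CD-1 mice given 200–300 kBq tracer intravenously. Animals anaesthetised for blood and urine sampling, then killed by cervical dislocation at 5, 15, 30 or 60 min (n = 3 per time; n = 7 at 60 min). Organs removed and weighed, activity gamma-counted, expressed as % injected dose per g wet weight. Blocking arm: 10 mg/kg i.p. in 0.9% saline, 10 min before tracer; two-tailed unpaired t test versus control.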

[26] = tested on: Heart; experiment: Biodistribution in CD1 mouse heart at 200 to 300 kBq, iv measured at 60 mins by gamma counting analysis; type: ADME, organism-based; conditions: in vivo, 1 h; how it was run: as §1
[27] = tested on: Pancreas; experiment: Biodistribution in CD1 mouse pancreas at 200 to 300 kBq, iv measured at 60 mins by gamma counting analysis in presence of SSR180711; type: ADME, organism-based; conditions: in vivo, 1 h; how it was run: as §3
[28] = tested on: Zone of skin; experiment: Biodistribution in CD1 mouse skin at 200 to 300 kBq, iv measured at 60 mins by gamma counting analysis in presence of SSR180711; type: ADME, organism-based; conditions: in vivo, 1 h; how it was run: as §3
[29] = tested on: Heart; experiment: Biodistribution in CD1 mouse heart at 200 to 300 kBq, iv measured at 5 mins by gamma counting analysis; type: ADME, organism-based; conditions: in vivo; how it was run: as §1
[30] = tested on: Brain; experiment: Biodistribution in CD1 mouse brain at 200 to 300 kBq, iv measured at 60 mins by gamma counting analysis in presence of SSR180711; type: ADME, organism-based; conditions: in vivo, 1 h; how it was run: as §4
[31] = tested on: Brain; experiment: Biodistribution in CD1 mouse brain at 200 to 300 kBq, iv measured at 5 mins by gamma counting analysis; type: ADME, organism-based; conditions: in vivo; how it was run: as §1
[32] = tested on: Mus musculus; experiment: Biodistribution in CD1 mouse adrenal at 200 to 300 kBq, iv measured at 5 mins by gamma counting analysis; type: ADME, organism-based, Adrenal gland; conditions: in vivo; how it was run: as §1
[33] = tested on: Femur; experiment: Biodistribution in CD1 mouse femur at 200 to 300 kBq, iv measured at 30 mins by gamma counting analysis; type: ADME, organism-based; conditions: in vivo, 0.5 h; how it was run: as §1

**Q.** Which Drug uptake [1] does the source give for `O=C(Oc1ccc(Br)cc1)N1CCN2CCC1CC2` [SSR180711] here?
**A.** 2.65 % ID/g

**Q.** What about the Drug uptake [2] of the same compound?
**A.** 10.8 % ID/g

**Q.** And the Drug uptake [3]?
**A.** 9.39 % ID/g

**Q.** And the Drug uptake [4]?
**A.** 6.45 % ID/g

**Q.** And the Drug uptake [5]?
**A.** 2.09 % ID/g

**Q.** What about the Drug uptake [6] of the same compound?
**A.** 0.81 % ID/g

**Q.** And the Drug uptake [7]?
**A.** 2.98 % ID/g

**Q.** What about the Drug uptake [8] of the same compound?
**A.** 1.47 % ID/g

**Q.** And the Drug uptake [9]?
**A.** 5.16 % ID/g

**Q.** And the Drug uptake [10]?
**A.** 5.02 % ID/g

**Q.** What about the Drug uptake [11] of the same compound?
**A.** 7.5 % ID/g

**Q.** What about the Drug uptake [12] of the same compound?
**A.** 3.92 % ID/g

**Q.** And the Drug uptake [13]?
**A.** 1.88 % ID/g

**Q.** And the Drug uptake [14]?
**A.** 1.94 % ID/g

**Q.** What about the Drug uptake [15] of the same compound?
**A.** 1.59 % ID/g

**Q.** What about the Drug uptake [16] of the same compound?
**A.** 1.23 % ID/g

**Q.** What about the Drug uptake [17] of the same compound?
**A.** 10.4 % ID/g

**Q.** And the Drug uptake [18]?
**A.** 2.96 % ID/g

**Q.** And the Drug uptake [19]?
**A.** 4.88 % ID/g

**Q.** And the Drug uptake [20]?
**A.** 4.61 % ID/g

**Q.** What about the Drug uptake [21] of the same compound?
**A.** 1.26 % ID/g

**Q.** What about the Drug uptake [22] of the same compound?
**A.** 2.41 % ID/g

**Q.** What about the Drug uptake [23] of the same compound?
**A.** 0.24 % ID/g

**Q.** And the Drug uptake [24]?
**A.** 1.43 % ID/g

**Q.** What about the Drug uptake [25] of the same compound?
**A.** 23.9 % ID/g

**Q.** What about the Drug uptake [26] of the same compound?
**A.** 1.84 % ID/g

**Q.** What about the Drug uptake [27] of the same compound?
**A.** 2.96 % ID/g

**Q.** And the Drug uptake [28]?
**A.** 2.04 % ID/g

**Q.** And the Drug uptake [29]?
**A.** 3.35 % ID/g

**Q.** What about the Drug uptake [30] of the same compound?
**A.** 0.15 % ID/g

**Q.** And the Drug uptake [31]?
**A.** 0.16 % ID/g

**Q.** What about the Drug uptake [32] of the same compound?
**A.** 5.78 % ID/g

**Q.** And the Drug uptake [33]?
**A.** 1.48 % ID/g
